# Measurements: ChEMBL document CHEMBL1133450, “Synthesis and antitumor activity of thieno-separated tricyclic purines” (2000)
# How the values were obtained:
# HCT-116 [1] = assay: Tested for percentage inhibition of HCT116 cell growth after 24 hr at 1 uM; format: functional; conditions: Homo sapiens, HCT-116, 24 h; values are per cent of control
# Outline: (§1)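 HCT116 cells grown in DMEM with 2 mM L-glutamine, penicillin/streptomycin, nonessential amino acids, 10% heat-inactivated FBS, 37 °C, 5% CO2. Seeded at 500 cells/well, 72 h later refed with serum-containing medium plus DMSO vehicle or agent. CellTiter96 read-out at 24, 48 or 72 h of treatment, expressed as % of DMSO-treated cells. Mean ± SEM, n = 3-5. Student's t-test, significance p < 0.05.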
# HCT-116 [2] = assay: Tested for percentage inhibition of HCT116 cell growth after 24 hr at 0.1 uM; format: functional; conditions: Homo sapiens, HCT-116, 24 h; values are per cent of control; outline: as §1
# HCT-116 [3] = assay: Tested for HCT116 cell growth as percentage of control after 24 hr at 100 uM; conditions: Homo sapiens, HCT-116, 24 h
# HCT-116 [4] = assay: Tested for percentage inhibition of HCT116 cell growth after 72 hr at 100 uM, (p<0.05); format: functional; conditions: Homo sapiens, HCT-116, 72 h; values are per cent of control; outline: as §1
# HCT-116 [5] = assay: Tested for HCT116 cell growth as percentage of control after 48 hr at 100 uM, (p<0.005); conditions: Homo sapiens, HCT-116, 48 h
# HCT-116 [6] = assay: Tested for percentage inhibition of HCT116 cell growth after 72 hr at 0.1 uM; format: functional; conditions: Homo sapiens, HCT-116, 72 h; values are per cent of control; outline: as §1
# HCT-116 [7] = assay: Tested for percentage inhibition of HCT116 cell growth after 48 hr at 10 uM; format: functional; conditions: Homo sapiens, HCT-116, 48 h; values are per cent of control; outline: as §1
# HCT-116 [8] = assay: Tested for HCT116 cell growth as percentage of control after 48 hr at 0.1 uM; conditions: Homo sapiens, HCT-116, 48 h
# HCT-116 [9] = assay: Tested for HCT116 cell growth as percentage of control after 72 hr at 1 uM; conditions: Homo sapiens, HCT-116, 72 h
# HCT-116 [10] = assay: Tested for HCT116 cell growth as percentage of control after 24 hr at 10 uM; conditions: Homo sapiens, HCT-116, 24 h
# HCT-116 [11] = assay: Tested for percentage inhibition of HCT116 cell growth after 48 hr at 1 uM; format: functional; conditions: Homo sapiens, HCT-116, 48 h; values are per cent of control; outline: as §1
# HCT-116 [12] = assay: Tested for HCT116 cell growth as percentage of control after 72 hr at 10 uM; conditions: Homo sapiens, HCT-116, 72 h
# HCT-116 [13] = assay: Tested for percentage inhibition of HCT116 cell growth after 48 hr at 100 uM, (p<0.05); format: functional; conditions: Homo sapiens, HCT-116, 48 h; values are per cent of control; outline: as §1
# HCT-116 [14] = assay: Tested for percentage inhibition of HCT116 cell growth after 72 hr at 0.1 uM, (p<0.05); format: functional; conditions: Homo sapiens, HCT-116, 72 h; values are per cent of control; outline: as §1
# HCT-116 [15] = assay: Tested for HCT116 cell growth as percentage of control after 24 hr at 10 uM; conditions: Homo sapiens, HCT-116, 24 h; remark: listed apart in the source
SMILES,"growth, % of control at 1 µM (HCT-116 [1]) [%]","growth, % of control at 0.1 µM (HCT-116 [2]) [%]","growth, % of control at 100 µM (HCT-116 [3]) [%]","growth, % of control at 100 µM (HCT-116 [4]) [%]","growth, % of control at 100 µM (HCT-116 [5]) [%]","growth, % of control at 0.1 µM (HCT-116 [6]) [%]",growth (% of control) at 10 µM (HCT-116 [7]) [%],"growth, % of control at 0.1 µM (HCT-116 [8]) [%]","growth, % of control at 1 µM (HCT-116 [9]) [%]",growth (% of control) at 10 µM (HCT-116 [10]) [%],"growth, % of control at 1 µM (HCT-116 [11]) [%]",growth (% of control) at 10 µM (HCT-116 [12]) [%],"growth, % of control at 100 µM (HCT-116 [13]) [%]","growth, % of control at 0.1 µM (HCT-116 [14]) [%]",growth (% of control) at 10 µM (HCT-116 [15]) [%]
Nc1ncnc2c1sc1nc[nH]c12,107,96.1,82,51.5,71.5,101,105,105,96.1,105,98.3,93.8,,,
Nc1nc(O)c2sc3[nH]cnc3c2n1,96.7,98.7,75.8,76.1,,,85,96.8,117,,95.9,99.5,77,107,93.2
